From ChEMBL document CHEMBL4808239, “Challenges of short substrate analogues as SARS-CoV-2 main protease inhibitors” (Bioorg Med Chem Lett, 2021) come the findings set out here.

Each structure is given as a SMILES string. Active and inactive are the calls of the source. The calls are words filed in the database; no cut-off is given here. Starred links: 1 amine or outer side, 2 acyl side, 3 side chain; linkers in the order of their positions; H or OH if unused. Non-standard residues stand in square brackets, D forms with d. Residues, ends and D or L forms follow the SMILES beside them. X1 = N#Cc1cc(C[C@H](N[*:1])C(=O)[*:2])ccn1; Tle = CC(C)(C)[C@H](N)C(=O)O; Thz = O=C(O)[C@@H]1CSCN1; Abu = CC[C@H](N)C(=O)O

The target in the first test is Replicase polyprotein 1ab (Severe acute respiratory syndrome coronavirus 2, UniProt P0DTD1). Description: Inhibition of SARS CoV-2 main protease using DABCYL-KTSAVLQ1SGFRKM-E(EDANS)-NH2 as substrate by FRET based assay.
In turn, `CC(C)C[C@@H]1NC(=O)[C@H](C(C)C)NC(=O)[C@H](C)NC(=O)[C@H](C)NC(=O)[C@@H]2CSC(=N2)c2cc(ccn2)C[C@@H](C(N)=O)NC(=O)[C@H](C)NC(=O)[C@H](CC(N)=O)NC1=O` displayed an IC50 above 100 µM. Regarding `CC[C@H](NC(C)=O)C(=O)N[C@H](C(=O)N[C@@H](CC(C)C)C(=O)N[C@@H](CCC(N)=O)C(N)=O)C(C)(C)C` (Ac-[Abu][Tle]LQ-NH2), the IC50 was above 100 µM.

`CC(C)C[C@@H]1NC(=O)[C@H](CCCNC(=N)N)NC(=O)[C@H](C)NC(=O)[C@@H]2CSC(=N2)c2cc(ccn2)C[C@@H](C(N)=O)NC(=O)[C@H](CCC(=O)O)NC1=O` had an IC50 above 100 µM. Compound `CC(C)C[C@@H]1NC(=O)[C@H](C(C)C)NC(=O)[C@@H]2CSC(=N2)c2cc(ccn2)C[C@@H](C(N)=O)NC(=O)[C@H](CO)NC(=O)[C@H](CCC(N)=O)NC1=O` yielded an IC50 above 100 µM. `CC(C)C[C@H](NC(=O)[C@@H](NC(=O)[C@H](C)NC(=O)[C@H](C)NC(=O)[C@@H]1CSCN1)C(C)C)C(=O)N[C@@H](CCC(N)=O)C(=O)N[C@@H](C)C(=O)N[C@@H](Cc1ccnc(C#N)c1)C(N)=O` (H-[Thz]AAVLQA[X1]-NH2) came in with an IC50 above 100 µM. In turn, `CC(C)C[C@@H]1NC(=O)[C@H](C(C)C)NC(=O)[C@H](C(C)C)NC(=O)[C@@H]2CSC(=N2)c2cc(ccn2)C[C@@H](C(N)=O)NC(=O)[C@H](CCC(=O)O)NC1=O` came in with an IC50 above 100 µM.

In a further test the target is Replicase polyprotein 1ab (Severe acute respiratory syndrome coronavirus 2) (UniProt P0DTD1). Description: Binding affinity to SARS CoV-2 15N/2H-labeled main protease assessed as chemical pertubations at 100 uM by 15HSQC-NMR spectrum analysis. Put shortly: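 Wild-type main protease, ¹⁵N/²H-labelled, expressed with His6 tag, Ni-NTA purified and tag-cleaved. [¹⁵N,¹H]-HSQC spectra recorded at 25 °C (600/800 MHz) with and without compound and overlaid to look for chemical shift changes.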
Consider `CC(C)C[C@@H]1NC(=O)[C@H](C(C)C)NC(=O)[C@H](C)NC(=O)[C@H](C)NC(=O)[C@@H]2CSC(=N2)c2cc(ccn2)C[C@@H](C(N)=O)NC(=O)[C@H](C)NC(=O)[C@H](CCC(N)=O)NC1=O`, for which the outcome was inactive.

Take `CC(C)C[C@@H]1NC(=O)[C@H](C(C)C)NC(=O)[C@H](C(C)C)NC(=O)[C@@H]2CSC(=N2)c2cc(ccn2)C[C@@H](C(N)=O)NC(=O)[C@H](CCC(N)=O)NC1=O`: the outcome was inactive.

Broadly, the IC50 is the point on the concentration scale where inhibition reaches its midpoint.
